Consider 13 compounds from ChEMBL document CHEMBL1127562, “N-substituted spirosuccinimide, spiropyridazine, spiroazetidine, and acetic acid aldose reductase inhibitors derived from isoquinoline-1,3-diones. 2” (J Med Chem, 1994).

The source made the active and inactive calls. The rule behind the calls is not given here.

In test [1] the target is Aldo-keto reductase family 1 member B1 (Bos taurus) (UniProt P16116). Briefly: Inhibition of aldose reductase activity in partially purified bovine lens preparation at 4*10 e-8 M.
Test [2] deals with Rattus norvegicus. Briefly: Tested for in vivo inhibition of galactitol accumulation in the lens of galactose-fed rats at the dose of 102.8 (mg/kg/day); NS=Not significant. The note with it: Lens of camera-type eye. It counts as functional, organism-based.
Test [3] deals with Rattus norvegicus. Briefly: Tested for in vivo inhibition of galactitol accumulation in the sciatic nerve of galactose-fed rats at the dose of 102.8 (mg/kg/day); NS=Not significant. It counts as functional, organism-based. The essentials:
(§1)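 Rats were given a 20% galactose diet for 4 days, with the test compound administered in the diet. Sciatic nerve galactitol accumulation was measured, and activity is given as % inhibition at the stated daily dose (mg/kg/day). Values are mean ± SEM, n = 6 animals; p < 0.01 unless indicated. NS means no significant inhibition of polyol accumulation.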

Test [4] concerns the target Aldo-keto reductase family 1 member B1 (Bos taurus) (UniProt P16116). Briefly: Inhibition of aldose reductase activity in partially purified bovine lens preparation at 10e-5 M. In outline:
(§2)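 Partially purified bovine lens aldose reductase. Reduction of DL-glyceraldehyde substrate followed spectrophotometrically. Activity expressed as average inhibition at the tested concentrations, 1×10^-5, 1×10^-6, 1×10^-7 and 4×10^-6 M as printed; IC50 in M where given.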

Test [5] relates to Rattus norvegicus. Briefly: Tested for in vivo inhibition of galactitol accumulation in the sciatic nerve of galactose-fed rats at the dose of 1.1 (mg/kg/day); NS=Not significant.
In test [6] the target is Aldo-keto reductase family 1 member B1 (Bos taurus) (UniProt P16116). The test can be described thus: Compound was tested in vitro for inhibition of aldose reductase activity in partially purified bovine lens preparation at 10e-5 M; Not significant; NS=Not significant. In outline: as §2
Test [7] deals with Rattus norvegicus. Briefly: Tested for in vivo inhibition of galactitol accumulation in the sciatic nerve of galactose-fed rats at the dose of 47 (mg/kg/day); NS=Not significant. It counts as functional, organism-based. The essentials: as §1
The test system of test [8] is Rattus norvegicus. The test can be described thus: Tested for in vivo inhibition of galactitol accumulation in the sciatic nerve of galactose-fed rats at the dose of 1.0 (mg/kg/day); NS=Not significant.
For test [9], the system named is Rattus norvegicus. The test can be described thus: Tested for in vivo inhibition of galactitol accumulation in the sciatic nerve of galactose-fed rats at the dose of 87.3 (mg/kg/day); NS=Not significant. It is filed as functional, organism-based. The essentials:
(§3)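 Rats fed a 20% galactose diet for 4 days, with test compound given in the diet at the stated daily dose (mg/kg/day). Read-out is inhibition of galactitol (polyol) accumulation in sciatic nerve. Values are % inhibition, mean ± SEM of six animals; p < 0.01 unless marked (some p < 0.05). NS = no significant inhibition of polyol accumulation. Tolrestat was the reference standard.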

Test [10] concerns Rattus norvegicus. Briefly: Tested for in vivo inhibition of galactitol accumulation in the lens of galactose-fed rats at the dose of 87.3 (mg/kg/day); NS=Not significant. It counts as functional, organism-based. The settings on record: Lens of camera-type eye. In outline: (§4)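 Galactosemic rats were fed 20% galactose for 4 days, with the compound mixed into the diet. […] galactitol accumulation was measured, and activity is given as % inhibition at the stated daily dose (mg/kg/day). Values are mean ± SEM of six animals; p < 0.01 unless indicated. NS means no significant inhibition of polyol accumulation.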

Test [11] has as its system Rattus norvegicus. Briefly: Tested for in vivo inhibition of galactitol accumulation in the sciatic nerve of galactose-fed rats at the dose of 91.6 (mg/kg/day); NS=Not significant. It is filed as functional, organism-based. The essentials:
as §3

The subject of test [12] is Rattus norvegicus. The test can be described thus: Tested for in vivo inhibition of galactitol accumulation in the lens of galactose-fed rats at the dose of 91.6 (mg/kg/day); NS=Not significant. It counts as functional, organism-based. The note with it: Lens of camera-type eye. The essentials:
as §4

The subject of test [13] is Rattus norvegicus. The test can be described thus: Tested for in vivo inhibition of galactitol accumulation in the lens of galactose-fed rats at the dose of 24.8 (mg/kg/day); NS=Not significant. It is filed as functional, organism-based. The note with it: Lens of camera-type eye.
The subject of test [14] is Rattus norvegicus. Briefly: Tested for in vivo inhibition of galactitol accumulation in the sciatic nerve of galactose-fed rats at the dose of 24.8 (mg/kg/day); NS=Not significant. It counts as functional, organism-based. The essentials: as §1
The test system of test [15] is Rattus norvegicus. The test can be described thus: Tested for in vivo inhibition of galactitol accumulation in the lens of galactose-fed rats at the dose of 54 (mg/kg/day); NS=Not significant. The settings on record: Lens of camera-type eye. It counts as functional, organism-based.
Test [16] concerns Rattus norvegicus. The test can be described thus: tTested for in vivo inhibition of galactitol accumulation in the sciatic nerve of galactose-fed rats at the dose of 54 (mg/kg/day); NS=Not significant. It is filed as functional, organism-based. The essentials: as §3
The test system of test [17] is Rattus norvegicus. Briefly: Tested for in vivo inhibition of galactitol accumulation in the lens of galactose-fed rats at the dose of 55.4 (mg/kg/day); NS=Not significant. It counts as functional, organism-based. The note with it: Lens of camera-type eye. The essentials:
as §4

Test [18] concerns Rattus norvegicus. The test can be described thus: Tested for in vivo inhibition of galactitol accumulation in the sciatic nerve of galactose-fed rats at the dose of 55.4 (mg/kg/day); NS=Not significant. It is filed as functional, organism-based. In outline: as §3
Test [19] has as its system Rattus norvegicus. Briefly: Tested for in vivo inhibition of galactitol accumulation in the sciatic nerve of galactose-fed rats at the dose of 22 (mg/kg/day); NS=Not significant. It is filed as functional, organism-based. In outline:
as §1

Test [20] has as its system Rattus norvegicus. The test can be described thus: Tested for in vivo inhibition of galactitol accumulation in the lens of galactose-fed rats at the dose of 22 (mg/kg/day); NS=Not significant. It is filed as functional, organism-based. The note with it: Lens of camera-type eye.
Test [21] deals with Rattus norvegicus. The test can be described thus: Tested for in vivo inhibition of galactitol accumulation in the lens of galactose-fed rats at the dose of 54.8 (mg/kg/day); NS=Not significant. It counts as functional, organism-based. The settings on record: Lens of camera-type eye.
Test [22] concerns Rattus norvegicus. The test can be described thus: Tested for in vivo inhibition of galactitol accumulation in the sciatic nerve of galactose-fed rats at the dose of 54.8 (mg/kg/day). It counts as functional. In outline: as §3
Test [23] relates to Rattus norvegicus. Briefly: Tested for in vivo inhibition of galactitol accumulation in the sciatic nerve of galactose-fed rats at the dose of 48 (mg/kg/day). It is filed as functional. In outline: as §3
In test [24] the test system is Rattus norvegicus. Briefly: Tested for in vivo inhibition of galactitol accumulation in the lens of galactose-fed rats at the dose of 48 (mg/kg/day); NS=Not significant. It is filed as functional, organism-based. The settings on record: Lens of camera-type eye.
The test system of test [25] is Rattus norvegicus. The test can be described thus: Tested for in vivo inhibition of galactitol accumulation in the lens of galactose-fed rats at the dose of 5.3 (mg/kg/day); NS=Not significant. It counts as functional, organism-based. The settings on record: Lens of camera-type eye.
Test [26] deals with Rattus norvegicus. The test can be described thus: Tested for in vivo inhibition of galactitol accumulation in the sciatic nerve of galactose-fed rats at the dose of 5.3 (mg/kg/day); NS=Not significant. It is filed as functional, organism-based. The essentials: as §3

What is called inhibition is the relative decrease from the control value, in per cent. With `O=C(O)CC1C(=O)N(Cc2ccc(Br)cc2F)C(=O)c2ccccc21` (centres undefined), the inhibition in test [1] worked out at 50%. Also, the inhibition entry with Rattus norvegicus [2] and in the test on Rattus norvegicus [3] was “inactive” each time.
Take `CCN1C(=O)CC2(C(=O)N(C)C(=O)c3ccc(Cl)cc32)C1=O` (centres undefined): the inhibition result (in [4]; with Rattus norvegicus [5]) was “inactive” each time.
For `CN1C(=O)CC2(C(=O)N(Cc3ccc(Br)cc3F)C(=O)c3ccc(F)cc32)C(=O)N1C` (centres undefined), the inhibition result (in test [6]; in the test with Rattus norvegicus [7]) was “inactive” each time.
For `CCCN1C(=O)CC2(C1=O)C(=O)N(Cc1ccc(Br)cc1F)C(=O)c1ccc(F)cc12` (centres undefined), the inhibition result (in test [4]; with Rattus norvegicus [8]) was “inactive” in each case.
In the case of `CCN1C(=O)c2ccccc2C(CC(=O)NC(=O)OC)C1=O` (centres undefined), the inhibition entry (in test [4]; in the test on Rattus norvegicus [9]; in the test on Rattus norvegicus [10]) was “inactive” each time.
`CCCN1C(=O)c2ccccc2C(CC(=O)NC(=O)OC)C1=O` (centres undefined): the inhibition result (in test [4]; in the test on Rattus norvegicus [11]; with Rattus norvegicus [12]) was “inactive” each time.
Consider `CCNC(=O)CC1C(=O)N(Cc2ccc(Br)cc2F)C(=O)c2ccccc21` (centres undefined), for which the inhibition entry (in test [4]; in the test on Rattus norvegicus [13]; in the test on Rattus norvegicus [14]) was “inactive” in each case.
`O=C1CC2(N1)C(=O)N(Cc1ccc(Br)cc1F)C(=O)c1ccc(F)cc12` (centres undefined): the inhibition entry in the test with Rattus norvegicus [15] and in the test with Rattus norvegicus [16] was “inactive” each time.
With `O=C1c2ccccc2C2(CC(=O)N(NS(=O)(=O)C(F)(F)F)C2=O)C(=O)N1Cc1ccc(Br)cc1F` (centres undefined), the inhibition entry (in [4]; with Rattus norvegicus [17]; with Rattus norvegicus [18]) was “inactive” in each case.
In the case of `COc1c(CC(=O)O)c2ccccc2c(=O)n1Cc1ccc(Br)cc1F`, the inhibition result in the test on Rattus norvegicus [19] and in the test on Rattus norvegicus [20] was “inactive” in each case.
A word on the Inhibition: it is the drop in the measured response relative to a control, in per cent. Read a low Inhibition as little suppression. Regarding `COC(=O)N(C(=O)OC)N1C(=O)CC2(C(=O)N(Cc3ccc(Br)cc3F)C(=O)c3ccccc32)C1=O` (centres undefined), the inhibition entry (in [4]; in the test on Rattus norvegicus [21]) was “inactive” throughout. Moreover, in the test with Rattus norvegicus [22], the Inhibition is recorded as 50%.
For the compound `COC(=O)NC(=O)CC1C(=O)N(Cc2ccc(Br)cc2F)C(=O)c2ccccc21` (centres undefined), in test [4], the inhibition was found to be 84%. The Inhibition in the test on Rattus norvegicus [23] turned out to be 96%. In the test with Rattus norvegicus [24], the inhibition result was “inactive”.
Turning to `CN1C(=O)c2ccc(Cl)cc2C(CC(N)=O)C1=O` (centres undefined), the inhibition entry (in test [4]; in the test with Rattus norvegicus [25]; in the test on Rattus norvegicus [26]) was “inactive” each time.
